Laboratory results from ChEMBL document CHEMBL5696442, “Discovery of type II inhibitors of TGFβ-activated kinase 1 (TAK1) and mitogen-activated protein kinase kinase kinase kinase 2 (MAP4K2)” (J Med Chem, 2015).

Columns and labels:
[1] = target: Mitogen-activated protein kinase kinase kinase kinase 4 (Homo sapiens, UniProt O95819); experiment: Inhibition of ZC1 Lys2 labeling site in human Huh-7 cell lysate at 1 uM by KiNativ Profiling analysis relative to control; format: subcellular
[2] = target: T1, Serine/threonine-protein kinase Nek9 (Homo sapiens) (UniProt Q8TD19); experiment: Inhibition of NEK9 Lys1 labeling site harbouring RTEDDSLVVWKEVDLTR in human A-375 cells at 5 uM by KiNativ Profiling analysis relative to control; format: cell-based
T1 sequence (whole entry): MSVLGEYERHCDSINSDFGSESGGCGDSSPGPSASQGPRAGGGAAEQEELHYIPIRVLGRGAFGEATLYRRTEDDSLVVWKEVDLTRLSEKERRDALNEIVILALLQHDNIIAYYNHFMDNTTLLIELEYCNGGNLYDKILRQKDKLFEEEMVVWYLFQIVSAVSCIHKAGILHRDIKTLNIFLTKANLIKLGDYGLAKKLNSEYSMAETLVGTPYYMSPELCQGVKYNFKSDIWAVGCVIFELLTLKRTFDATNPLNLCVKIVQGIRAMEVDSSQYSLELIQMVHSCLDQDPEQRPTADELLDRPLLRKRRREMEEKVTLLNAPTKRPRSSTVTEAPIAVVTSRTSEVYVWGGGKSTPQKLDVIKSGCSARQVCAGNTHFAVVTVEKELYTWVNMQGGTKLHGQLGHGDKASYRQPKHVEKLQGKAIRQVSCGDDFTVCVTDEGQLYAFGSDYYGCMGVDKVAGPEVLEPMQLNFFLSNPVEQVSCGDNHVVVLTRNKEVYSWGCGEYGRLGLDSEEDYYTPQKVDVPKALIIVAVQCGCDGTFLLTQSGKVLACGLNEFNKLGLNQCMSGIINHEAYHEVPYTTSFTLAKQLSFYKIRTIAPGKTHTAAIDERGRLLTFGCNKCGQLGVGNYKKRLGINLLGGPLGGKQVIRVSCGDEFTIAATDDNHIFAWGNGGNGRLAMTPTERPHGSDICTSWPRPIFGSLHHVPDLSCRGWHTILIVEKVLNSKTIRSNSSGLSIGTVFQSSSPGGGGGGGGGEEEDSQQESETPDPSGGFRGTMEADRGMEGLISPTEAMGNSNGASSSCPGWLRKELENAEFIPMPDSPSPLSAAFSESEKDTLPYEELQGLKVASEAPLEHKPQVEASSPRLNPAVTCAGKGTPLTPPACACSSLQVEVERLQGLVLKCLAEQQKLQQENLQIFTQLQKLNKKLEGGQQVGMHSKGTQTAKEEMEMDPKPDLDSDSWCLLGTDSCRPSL

[3] = target: Focal adhesion kinase 1 (Homo sapiens) (UniProt Q05397); experiment: Inhibition of FAK Lys1 labeling site in human A-375 cells at 0.5 uM by KiNativ Profiling analysis relative to control; format: cell-based
Procedure, shortened: (§1)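 Live A375 melanoma cells were treated with compound at 5 or 0.5 μM, then lysed. Lysates were labeled with a lysine-reactive ATP or ADP-biotin probe. Read-out was the compound's protection of kinase labeling sites from probe labeling (KiNativ).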

[4] = target: Ribosomal protein S6 kinase alpha-2 (Homo sapiens) (UniProt Q15349); experiment: Inhibition of RSK3 Protein Kinase Domain in human A-375 cells at 5 uM by KiNativ Profiling analysis relative to control; format: cell-based
Procedure, shortened: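 Live A375 melanoma cells treated with compound at 5 or 0.5 μM, then lysed. Lysate kinases were labeled with a lysine-reactive ATP or ADP-biotin probe. Inhibition was read as protection of labeling sites from the probe.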

[5] = target: Ribosomal protein S6 kinase alpha-3 (Homo sapiens) (UniProt P51812); experiment: Inhibition of RSK2 domain2 Protein Kinase Domain in human A-375 cells at 0.05 uM by KiNativ Profiling analysis relative to control; format: cell-based
[6] = target: T2, Mitogen-activated protein kinase 12 (Homo sapiens) (UniProt P53778); experiment: Inhibition of p38 gamma Lys2 labeling site in human A-375 cells at 5 uM by KiNativ Profiling analysis relative to control; format: cell-based
T2 sequence (whole entry): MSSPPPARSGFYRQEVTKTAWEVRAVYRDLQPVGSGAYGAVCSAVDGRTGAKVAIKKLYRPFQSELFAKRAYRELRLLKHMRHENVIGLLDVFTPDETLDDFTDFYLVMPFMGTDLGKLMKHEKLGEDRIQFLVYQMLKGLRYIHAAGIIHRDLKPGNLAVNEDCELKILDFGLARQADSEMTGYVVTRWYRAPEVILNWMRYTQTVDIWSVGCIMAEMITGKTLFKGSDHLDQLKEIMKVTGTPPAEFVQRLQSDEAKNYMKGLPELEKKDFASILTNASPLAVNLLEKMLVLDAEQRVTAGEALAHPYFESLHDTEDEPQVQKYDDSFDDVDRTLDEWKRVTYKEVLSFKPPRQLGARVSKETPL

[7] = target: T3, Mitogen-activated protein kinase kinase kinase 3 (Homo sapiens) (UniProt Q99759); experiment: Inhibition of MAP3K3 Lys2 labeling site in human A-375 cells at 5 uM by KiNativ Profiling analysis relative to control; format: cell-based
T3 sequence (whole entry): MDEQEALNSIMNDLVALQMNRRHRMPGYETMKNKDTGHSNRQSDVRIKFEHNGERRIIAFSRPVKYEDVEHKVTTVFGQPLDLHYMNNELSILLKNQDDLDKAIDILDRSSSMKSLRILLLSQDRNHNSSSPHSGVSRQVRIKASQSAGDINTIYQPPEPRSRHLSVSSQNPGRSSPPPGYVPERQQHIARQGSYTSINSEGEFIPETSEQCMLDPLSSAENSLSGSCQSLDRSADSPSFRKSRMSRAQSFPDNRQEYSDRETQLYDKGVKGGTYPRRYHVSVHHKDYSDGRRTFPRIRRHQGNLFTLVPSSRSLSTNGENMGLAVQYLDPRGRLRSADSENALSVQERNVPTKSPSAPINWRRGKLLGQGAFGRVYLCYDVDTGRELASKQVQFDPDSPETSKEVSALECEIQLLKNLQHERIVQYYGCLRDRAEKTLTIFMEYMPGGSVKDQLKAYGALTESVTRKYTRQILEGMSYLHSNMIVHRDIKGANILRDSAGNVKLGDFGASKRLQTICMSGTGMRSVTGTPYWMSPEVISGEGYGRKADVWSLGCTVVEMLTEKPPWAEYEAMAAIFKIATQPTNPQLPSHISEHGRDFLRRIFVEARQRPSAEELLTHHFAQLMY

[8] = target: Cyclin-dependent kinase 9 (Homo sapiens) (UniProt P50750); experiment: Inhibition of CDK9 Lys2 labeling site in human A-375 cells at 0.05 uM by KiNativ Profiling analysis relative to control; format: cell-based
[9] = target: Cyclin-dependent kinase 18 (Homo sapiens) (UniProt Q07002); experiment: Inhibition of PCTAIRE3 Lys1 labeling site harbouring SKLTENLVALKEIRLEHEEGAPCTAIR in human A-375 cells at 5 uM by KiNativ Profiling analysis relative to control; format: cell-based; procedure, shortened: as §1
Chain of Cyclin-dependent kinase 18 (Homo sapiens) (Q07002 whole entry): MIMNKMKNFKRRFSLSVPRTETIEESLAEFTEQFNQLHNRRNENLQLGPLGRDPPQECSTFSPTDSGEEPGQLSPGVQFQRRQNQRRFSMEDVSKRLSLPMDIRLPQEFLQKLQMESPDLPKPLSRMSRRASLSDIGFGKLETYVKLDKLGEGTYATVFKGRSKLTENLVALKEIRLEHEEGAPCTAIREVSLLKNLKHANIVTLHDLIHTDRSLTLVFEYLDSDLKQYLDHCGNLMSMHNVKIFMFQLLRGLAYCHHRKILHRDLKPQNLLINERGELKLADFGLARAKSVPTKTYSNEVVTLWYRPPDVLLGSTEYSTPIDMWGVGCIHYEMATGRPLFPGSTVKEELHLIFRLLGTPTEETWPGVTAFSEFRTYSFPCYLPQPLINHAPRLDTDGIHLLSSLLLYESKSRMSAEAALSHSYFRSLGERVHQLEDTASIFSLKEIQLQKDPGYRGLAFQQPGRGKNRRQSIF

Chain of Ribosomal protein S6 kinase alpha-2 (Homo sapiens) (Q15349 whole entry, the tested form may be a part): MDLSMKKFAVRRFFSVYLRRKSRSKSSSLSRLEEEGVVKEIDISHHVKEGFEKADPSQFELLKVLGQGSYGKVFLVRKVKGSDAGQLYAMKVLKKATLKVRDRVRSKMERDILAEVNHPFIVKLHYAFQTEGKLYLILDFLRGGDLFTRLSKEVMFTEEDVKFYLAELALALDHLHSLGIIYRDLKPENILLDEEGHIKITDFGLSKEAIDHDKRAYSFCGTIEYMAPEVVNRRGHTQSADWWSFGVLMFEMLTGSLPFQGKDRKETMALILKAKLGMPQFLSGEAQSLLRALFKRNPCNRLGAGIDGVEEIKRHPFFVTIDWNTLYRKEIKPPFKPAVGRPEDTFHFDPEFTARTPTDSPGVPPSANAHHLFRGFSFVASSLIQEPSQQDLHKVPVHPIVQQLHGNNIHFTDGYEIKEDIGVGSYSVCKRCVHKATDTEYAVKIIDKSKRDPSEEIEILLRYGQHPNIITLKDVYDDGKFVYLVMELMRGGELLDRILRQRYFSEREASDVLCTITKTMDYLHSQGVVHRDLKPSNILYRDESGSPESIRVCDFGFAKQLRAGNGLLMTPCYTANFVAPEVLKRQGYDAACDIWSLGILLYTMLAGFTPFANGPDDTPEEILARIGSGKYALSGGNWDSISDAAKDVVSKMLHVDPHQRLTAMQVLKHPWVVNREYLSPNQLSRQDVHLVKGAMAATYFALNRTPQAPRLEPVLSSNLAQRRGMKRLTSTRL
Chain of Mitogen-activated protein kinase kinase kinase kinase 4 (O95819 2-1239 limits assumed): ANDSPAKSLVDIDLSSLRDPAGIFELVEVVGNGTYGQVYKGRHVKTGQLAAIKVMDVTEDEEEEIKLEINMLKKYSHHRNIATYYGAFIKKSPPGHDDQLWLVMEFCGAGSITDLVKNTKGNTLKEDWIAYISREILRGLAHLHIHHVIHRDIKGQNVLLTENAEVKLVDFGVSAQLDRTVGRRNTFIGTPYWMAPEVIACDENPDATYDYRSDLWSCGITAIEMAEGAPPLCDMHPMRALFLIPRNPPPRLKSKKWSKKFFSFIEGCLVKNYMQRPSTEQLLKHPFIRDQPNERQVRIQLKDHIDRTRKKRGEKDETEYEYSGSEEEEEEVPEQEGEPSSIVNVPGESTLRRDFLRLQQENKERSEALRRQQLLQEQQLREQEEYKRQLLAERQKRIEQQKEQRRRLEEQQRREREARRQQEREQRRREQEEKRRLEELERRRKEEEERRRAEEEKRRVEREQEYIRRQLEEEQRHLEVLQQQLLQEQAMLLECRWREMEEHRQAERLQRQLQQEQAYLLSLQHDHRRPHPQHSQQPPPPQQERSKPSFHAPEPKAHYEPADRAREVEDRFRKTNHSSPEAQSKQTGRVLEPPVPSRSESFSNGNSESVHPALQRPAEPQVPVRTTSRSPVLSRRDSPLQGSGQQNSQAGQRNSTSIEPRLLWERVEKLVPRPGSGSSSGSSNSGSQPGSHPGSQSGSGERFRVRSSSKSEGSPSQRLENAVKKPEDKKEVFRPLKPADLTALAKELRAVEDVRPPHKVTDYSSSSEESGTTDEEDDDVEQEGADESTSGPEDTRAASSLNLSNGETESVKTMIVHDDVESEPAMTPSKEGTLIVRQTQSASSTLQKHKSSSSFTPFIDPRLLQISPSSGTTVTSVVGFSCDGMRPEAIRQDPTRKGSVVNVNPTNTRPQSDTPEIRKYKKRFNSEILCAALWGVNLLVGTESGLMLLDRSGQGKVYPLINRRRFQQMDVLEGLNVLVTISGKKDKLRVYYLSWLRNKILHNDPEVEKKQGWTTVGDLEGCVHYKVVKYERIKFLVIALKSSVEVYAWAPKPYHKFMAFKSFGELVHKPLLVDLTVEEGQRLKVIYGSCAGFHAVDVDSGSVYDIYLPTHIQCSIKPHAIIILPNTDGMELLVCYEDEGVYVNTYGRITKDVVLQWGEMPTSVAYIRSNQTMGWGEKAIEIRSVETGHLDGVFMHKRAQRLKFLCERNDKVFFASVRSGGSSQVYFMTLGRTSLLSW
Chain of Ribosomal protein S6 kinase alpha-3 (Homo sapiens) (P51812 whole entry, the tested form may be a part): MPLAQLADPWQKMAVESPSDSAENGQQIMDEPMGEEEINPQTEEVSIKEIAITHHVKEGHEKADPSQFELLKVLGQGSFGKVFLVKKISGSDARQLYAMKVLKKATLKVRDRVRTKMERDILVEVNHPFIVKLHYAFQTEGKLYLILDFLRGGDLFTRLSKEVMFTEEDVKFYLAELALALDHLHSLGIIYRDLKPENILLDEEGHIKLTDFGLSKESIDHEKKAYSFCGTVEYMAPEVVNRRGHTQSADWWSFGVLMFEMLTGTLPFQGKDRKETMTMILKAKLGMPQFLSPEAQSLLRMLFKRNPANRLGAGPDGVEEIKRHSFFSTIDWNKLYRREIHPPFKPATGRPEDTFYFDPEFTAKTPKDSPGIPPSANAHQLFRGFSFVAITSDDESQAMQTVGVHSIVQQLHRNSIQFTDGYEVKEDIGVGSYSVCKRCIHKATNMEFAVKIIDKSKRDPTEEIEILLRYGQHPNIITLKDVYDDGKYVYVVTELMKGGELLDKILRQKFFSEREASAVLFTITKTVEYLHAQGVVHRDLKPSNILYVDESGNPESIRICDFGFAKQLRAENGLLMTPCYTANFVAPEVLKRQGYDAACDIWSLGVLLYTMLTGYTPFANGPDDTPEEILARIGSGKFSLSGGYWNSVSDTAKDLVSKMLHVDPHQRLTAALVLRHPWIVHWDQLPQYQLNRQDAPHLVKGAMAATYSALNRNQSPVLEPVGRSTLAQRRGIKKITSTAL
Chain of Focal adhesion kinase 1 (Homo sapiens) (Q05397 2-1052 limits assumed): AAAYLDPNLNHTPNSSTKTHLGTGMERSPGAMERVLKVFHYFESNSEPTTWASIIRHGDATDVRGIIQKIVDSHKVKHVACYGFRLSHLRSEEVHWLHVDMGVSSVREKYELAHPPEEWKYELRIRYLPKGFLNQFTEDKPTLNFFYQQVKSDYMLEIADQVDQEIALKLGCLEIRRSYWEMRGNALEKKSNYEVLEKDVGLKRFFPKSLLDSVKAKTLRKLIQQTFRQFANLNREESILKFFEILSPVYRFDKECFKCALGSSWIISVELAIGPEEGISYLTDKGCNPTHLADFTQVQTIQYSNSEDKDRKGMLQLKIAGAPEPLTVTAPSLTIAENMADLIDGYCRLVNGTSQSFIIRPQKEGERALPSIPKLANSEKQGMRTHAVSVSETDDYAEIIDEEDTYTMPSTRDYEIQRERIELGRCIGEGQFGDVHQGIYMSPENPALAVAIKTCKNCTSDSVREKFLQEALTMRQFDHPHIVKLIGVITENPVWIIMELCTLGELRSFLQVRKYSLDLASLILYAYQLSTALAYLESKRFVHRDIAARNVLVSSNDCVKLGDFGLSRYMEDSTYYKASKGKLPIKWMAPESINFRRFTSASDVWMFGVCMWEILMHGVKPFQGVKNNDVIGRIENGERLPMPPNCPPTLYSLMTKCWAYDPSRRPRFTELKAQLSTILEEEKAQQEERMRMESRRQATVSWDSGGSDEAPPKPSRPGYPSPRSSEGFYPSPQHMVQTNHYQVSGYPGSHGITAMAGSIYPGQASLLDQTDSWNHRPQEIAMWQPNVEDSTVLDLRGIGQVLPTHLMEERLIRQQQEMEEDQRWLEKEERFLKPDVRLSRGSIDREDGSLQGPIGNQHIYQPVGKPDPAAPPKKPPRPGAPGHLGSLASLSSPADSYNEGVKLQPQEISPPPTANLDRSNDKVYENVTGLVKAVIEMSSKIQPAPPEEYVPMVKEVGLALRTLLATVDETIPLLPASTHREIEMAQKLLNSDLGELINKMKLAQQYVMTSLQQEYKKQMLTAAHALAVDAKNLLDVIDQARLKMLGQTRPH
Chain of Cyclin-dependent kinase 9 (Homo sapiens) (P50750 whole entry): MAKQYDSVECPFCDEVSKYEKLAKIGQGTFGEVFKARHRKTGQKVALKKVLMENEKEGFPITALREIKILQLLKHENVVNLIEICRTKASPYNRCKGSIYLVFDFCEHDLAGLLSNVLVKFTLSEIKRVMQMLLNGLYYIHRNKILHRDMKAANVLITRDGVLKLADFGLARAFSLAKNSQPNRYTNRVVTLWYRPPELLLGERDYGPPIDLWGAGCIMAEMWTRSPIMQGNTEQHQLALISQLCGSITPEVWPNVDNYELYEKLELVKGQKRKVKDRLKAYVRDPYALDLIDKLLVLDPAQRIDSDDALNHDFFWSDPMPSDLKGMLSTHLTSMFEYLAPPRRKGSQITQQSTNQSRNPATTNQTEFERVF

Structure (SMILES)	inhibition [1]	inhibition [2]	inhibition [3]	inhibition [4]	inhibition [5]	inhibition [6]	inhibition [7]	inhibition [8]	inhibition [9]
CNc1cc(Oc2cc(C(=O)Nc3cc(-n4cnc(C)c4)cc(C(F)(F)F)c3)ccc2C)ncn1	24.1%	–	–	–	–	–	–	–	–
CCN1CCN(Cc2ccc(NC(=O)c3ccc(C)c(Oc4ccnc5[nH]ccc45)c3)cc2C(F)(F)F)CC1	–	-3.9%	9.3%	5.8%	3.1%	> 94%	-4.8%	15.4%	56.6%
CCN1CCN(Cc2ccc(NC(=O)c3ccc(C)c(/C=C/c4cnc5[nH]ccc5c4OC)c3)cc2C(F)(F)F)CC1	–	21%	-2%	20%	-9.9%	52.7%	11.8%	10.7%	21.3%
CNc1cc(Oc2cc(C(=O)Nc3cc(N4CCN(C)CC4)cc(C(F)(F)F)c3)ccc2C)ncn1	2.7%	–	–	–	–	–	–	–	–
